# Assay outcomes as filed in PubChem.
# The list is not random: actives were taken first. Their share in the collection is about 2.9%.
# Efflux pump inh: inhibitors of Candida antifungal efflux pumps expressed in yeast; inhibition, % at 10 µM; S. cerevisiae Candida pump triplex, Nile Red efflux; 330,000 compounds, 0.44% hits;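 active means plate passing quality check with inhibition over a set limit, or well fluorescence over plate mean plus 4 SD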;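 further: Nile Red retained in pooled yeast measured as flow cytometry median fluorescence; 0% = buffer negative control and 100% = Enniatin B positive control; higher means more Nile Red kept so more efflux inhibition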
# MC4R ag barr: agonists of human melanocortin 4 receptor (MC4R) beta-arrestin; P32245; U2OS MC4R beta-arrestin complementation, luminescence; percent of melanotan II response, DMSO zero; activation, % at 8.9 µM; 360,000 compounds, 0.98% hits;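 active means activation above a per-plate cutoff, the mean activation of sample wells on that plate plus 3 SD, cut at about 8% in these data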
# Target sequence (P32245 whole entry, looked up): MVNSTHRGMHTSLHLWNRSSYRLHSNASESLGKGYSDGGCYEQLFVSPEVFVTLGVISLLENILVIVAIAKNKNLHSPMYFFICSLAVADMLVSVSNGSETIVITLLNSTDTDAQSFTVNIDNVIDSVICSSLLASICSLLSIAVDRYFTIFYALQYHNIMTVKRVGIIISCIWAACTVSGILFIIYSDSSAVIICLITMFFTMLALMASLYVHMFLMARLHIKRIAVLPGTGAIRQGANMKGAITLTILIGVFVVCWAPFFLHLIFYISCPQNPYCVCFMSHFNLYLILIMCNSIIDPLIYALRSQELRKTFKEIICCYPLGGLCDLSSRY
# GalR3 antagonist: blocks the human galanin receptor 3. inhibition, % at 3 µM. HEK293 GalR3-CNG cAMP membrane potential fluorescence; galR3 body fused to GalR1 C-terminus. 360,000 compounds, 0.44% hits;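 active means inhibition above the screen-wide average plus 3 SD, cut at about 13% in these data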;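 further: forskolin and galanin both at EC90 stimulate the cells; cAMP rise reported by CNG channel membrane potential dye signal; 0% = forskolin plus galanin with DMSO and 100% = forskolin alone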
# Target sequence (O60755 1-299 limits assumed): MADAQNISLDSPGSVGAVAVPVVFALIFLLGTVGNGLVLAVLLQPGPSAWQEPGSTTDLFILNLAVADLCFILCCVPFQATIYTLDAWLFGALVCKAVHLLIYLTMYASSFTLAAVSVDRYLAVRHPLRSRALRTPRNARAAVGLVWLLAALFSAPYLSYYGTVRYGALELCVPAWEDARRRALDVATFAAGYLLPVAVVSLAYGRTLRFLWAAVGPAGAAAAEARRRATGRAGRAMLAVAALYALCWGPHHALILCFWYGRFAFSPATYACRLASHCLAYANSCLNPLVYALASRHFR
# MC4R antag cAMP: human MC4R antagonism in cAMP assay. MC4R-expressing cells, MTII-stimulated cAMP, LANCE TR-FRET. inhibition, % at 6.5 µM. 360,000 compounds, 0.48% hits. AID 540295;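 active means inhibition above its plate's cutoff, the mean of tested wells on that plate plus 3 SD, cut at about 29% in these data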;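 further: 0% = Melanotan II alone and 100% = Melanotan II plus saturating MCL0020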
#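 material = U2OS cells stably expressing human melanocortin 4 receptor (MC4R) | also added = Melanotan II challenge | dosing = single nominal compound dose of 6.5 µM | detection = TR-FRET with Eu-cAMP and labeled anti-cAMP, 671 nm | replication = singlicate | timing = compound 30 min, challenge 1 h, detection 1 h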
# TAG inh: reduces triacylglycerol accumulation in H9c2 cells. Nile Red lipid (TAG) fluorescence; cells loaded with 200 µM oleic acid. inhibition, % at 12.5 µM. 230,000 compounds, 0.66% hits. AID 651582;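 active means pattern-corrected inhibition of lipid staining of at least 50% with the nuclear-stain viability signal not falling by more than 50%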;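 further: 0% = DMSO wells and 100% = triacsin C control wells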
# Calb FLC: C. albicans growth modulation with fluconazole | C. albicans CaCi-2 (fluconazole-resistant clinical isolate) + fluconazole, Alamar Blue growth, 48 h | AID 1979 | growth inhibition, % (concentration not given with the values) | 300,000 compounds, 0.57% hits;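 active means growth inhibition above about 58% in most replicates, limit read from the data, passing the limit was not always enough; inconclusive means exactly half the replicates above a set limit; inactive means most replicates below a set limit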;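 further: all wells also contain fluconazole at 8 µg/ml as a sub-toxic cotreatment; 0% = median of DMSO wells and 100% = median of geldanamycin control wells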
# cAMP nonselect: counter-screen for MC4R antagonists: nonselective cAMP signaling inhibitors; shares compounds with MC4R antag cAMP; parental U2OS, forskolin cAMP, LANCE TR-FRET; inhibition, % at 6.5 µM; 1,600 compounds, 26% hits; AID 602193;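 active means mean inhibition over triplicates above the low-control well mean plus 3 SD, set per campaign, cut at about 13% in these data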;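 further: signal is single emission at 671 nm which falls as cellular cAMP rises; 0% = forskolin-stimulated wells and 100% = buffer without forskolin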
# MC4R antag conf: human MC4R cAMP antagonism confirmation | shares compounds with MC4R antag cAMP | MC4R-expressing cells, MTII-stimulated cAMP, TR-FRET | inhibition, % at 6.5 µM | 1,600 compounds, 27% hits | AID 602195; in the data active means inhibition above about 29%;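 further: 0% = agonist stimulated wells alone and 100% = agonist stimulated wells plus saturating reference antagonist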
# * = called active by the depositor; ? = inconclusive; / = no result given.
SMILES,Efflux pump inh,MC4R ag barr,GalR3 antagonist,MC4R antag cAMP,TAG inh,Calb FLC,cAMP nonselect,MC4R antag conf
COCCN(CCOC)S(=O)(=O)c1ccc(C(=O)Nc2ccc(S(=O)(=O)Nc3nccc(C)n3)cc2)cc1,0,-2,-2,30*,/,-3,-4,-16
CC1(C)Cc2c(c(N3CCOCC3)nc3sc4c(NCC5CCCO5)nnnc4c23)CS1 (configuration not stated),1,1,4,31*,10,0,0,-1
CC(C)(C)OC(=O)CC[C@@H](C(=O)NCCCCCCCCCCC(=O)N1CCN(C(=O)OC(C)(C)C)CC1)n1cc(CCCCCNC(=O)OC(C)(C)C)nn1,0,-1,-4,10,-8,/,/,/
CCOc1ccc(-n2nc3c(=S)[nH]nc(C)c3c2C)cc1,0,-1,-5,92*,/,-10,55*,107*
O=C1OCCN1C(=O)[C@H]1[C@H](c2ccc(Cl)cc2)C(c2cccc(Cl)c2)=NN1c1ccccc1,/,2,/,10,/,-5,/,/
O=C1c2ccccc2NC(c2ccccc2Br)N1CCCN1CCOCC1 (configuration not stated),0,-1,-3,29*,/,-3,1,1
CCc1nc2c(OCC(N)=O)cccn2c1N(C)C(=O)c1cccs1,/,1,-3,-1,17,/,/,/
Nc1[nH]c(C(=O)c2ccccc2)c(-c2ccc(Cl)cc2Cl)c1C(=O)c1ccc(Br)cc1,/,/,-5,/,/,/,/,/
Cc1ccc(-n2nc(-c3ccc(OC(F)(F)F)cc3)cc2N)cc1C,0,4,-7,29*,-1,8,4,8
Cc1ccc(Sc2cnc(N)nc2C)cc1,0,4,-6,37*,/,1,-2,-7
O=c1c(Cl)c(N2CCN(c3ccc(F)cc3)CC2)cnn1C12CC3CC(CC(C3)C1)C2,0,3,-3,29*,/,-3,-1,3
O=C(O)c1cccc(-c2ccc(/C=N/Nc3ccc([N+](=O)[O-])cc3)o2)c1,0,-3,-4,10,-7,-5,/,/
Cc1ccc(-n2c(Cl)c(Cl)nc(Cl)c2=O)cc1,1,-4,/,46*,/,/,57*,55*
CCOc1ccc(S(=O)(=O)Nc2ccc(S(=O)(=O)N3CCCCC3)cc2)cc1,0,-1,1,3,/,6,/,/
CC(C)NS(=O)(=O)c1ccc(CCC(=O)N2CCC(C(N)=O)CC2)cc1,0,0,-6,31*,16,?,4,9
CCOC(=O)c1ccc(NC(=S)Nc2cccc(N)n2)cc1,0,-1,-5,-2,-1,-5,/,/
Cc1ccc(S(=O)(=O)n2cnc3ccccc32)cc1[N+](=O)[O-],1,1,-9,29*,/,1,-2,-3
O=C(CSc1nccc(=O)[nH]1)NN(c1ccccc1)c1ccccc1,0,0,1,29*,-4,33,-6,-20
CCOC(=O)[C@@H]1[C@H]2COc3ccc(Br)cc3[C@@H]2N2C(=O)N(c3ccc(F)cc3)C(=O)[C@@]12C,-1,-2,-3,8,22,/,/,/
C=CCN=C1NC(c2ccc(Cl)cc2)C(C(=O)OC)=C(C)N1C (configuration not stated),/,/,-6,/,/,/,/,/
COc1ccccc1-c1cc2nc(-c3ccccc3)cc(N3CCN(C(=O)c4ccoc4)CC3)n2n1,/,0,-6,30*,13,/,3,8
CCOCc1c(C(=O)NC2=Nc3ccccc3NC(CC)=C2C(=O)OCC)oc2ccccc12,0,6,-7,38*,27,-18,25*,17
CCS(=O)(=O)N1Cc2cc(C(=O)NCC3CC3)nc(-c3cccc(-c4cccnc4)c3)c2[C@@H]1CCO,/,/,-3,/,/,/,/,/
COC(=O)[C@]12C[C@H](CC(=O)NCCCN3CCCC3=O)C(=O)N(Cc3ccccc3)C1=C[C@H](C(C)(C)C)O[C@@H]2C,/,/,3,/,/,/,/,/
Clc1ncnc2c1oc1ccccc12,0,-2,-8,39*,19,19,-1,6
SMILES,Efflux pump inh,MC4R ag barr,GalR3 antagonist,MC4R antag cAMP,TAG inh,Calb FLC,cAMP nonselect,MC4R antag conf
CNC[C@@H]1OCc2ccccc2-c2c(n(C)c3ccccc23)C(=O)N([C@@H](C)CO)C[C@@H]1C,/,/,-4,/,/,/,/,/
O=C(CS(=O)(=O)c1ccccc1)Nc1nnc(C(F)(F)F)s1,0,-2,-5,32*,/,1,-1,-9
Cc1cc(Cl)ccc1C(O)c1ncc(-c2cccc3ccccc23)[nH]1 (configuration not stated),/,1,-8,8,-21,/,/,/
CC1CCCCN1S(=O)(=O)c1cnc(Cl)c(Br)c1 (configuration not stated),0,-1,-3,33*,/,6,13,16
COc1ccccc1NC(=O)Cn1ncc2c1-c1ccccc1OC2,0,0,/,6,-3,6,/,/
CC(=O)N1N=C(c2ccc(C)cc2)CC1c1ccco1 (configuration not stated),0,-1,-1,30*,9,-5,12,3
NC(N)=N/N=C/c1ccccc1,0,-1,-2,1,/,-2,/,/
CCc1ccccc1NC(=O)CN(C)S(=O)(=O)c1ccc(-c2ccc(=O)[nH]n2)s1,0,-1,-4,1,/,-26,/,/
Cc1ccc(NC(=O)CN2CCC(NC(=O)c3cccc(F)c3)CC2)cc1C,0,3,0,30*,13,7,2,-7
CC(=O)c1c(COC(=O)c2ccc(Cl)cc2)nc2ccccc2[n+]1[O-],0,2,11,-3,21,0,/,/
CCC(=O)OCCNc1cc(SCCC(=O)OC)c2nonc2c1[N+](=O)[O-],0,1,4,14,15,-13,/,/
CCOC(=O)C1=C(CC)Nc2ccccc2N=C1NC(=O)c1oc2ccccc2c1C,0,0,-3,0,27,8,/,/
Nc1nc(Cl)c(C=O)c(N2CCCCC2)n1,0,-2,5,37*,10,0,20*,28
Cc1ccc(-c2cc(NC(=O)CCl)n(-c3ccccc3)n2)cc1,0,1,-5,26,-17,-3,/,/
COc1ccc(S(=O)(=O)N(C)C[C@H]2Oc3c(NC(=O)Nc4ccccc4)cccc3C(=O)N([C@H](C)CO)C[C@@H]2C)cc1,/,-2,-3,18,5,/,/,/
CCN(CC)S(=O)(=O)c1ccc(OC)c(NC(=O)Cn2cnc3c2c(=O)n(C)c(=O)n3C)c1,0,-1,-1,33*,-3,5,3,9
